Source: ChEMBL document CHEMBL4028872, “Structure-Activity Relationship, Pharmacological Characterization, and Molecular Modeling of Noncompetitive Inhibitors of the Betaine/γ-Aminobutyric Acid Transporter 1 (BGT1)” (J Med Chem, 2017)

Legend:
Type in all cases: cell-based
[1] = biological target: Sodium- and chloride-dependent GABA transporter 1 (Mus musculus, UniProt P31648); test: Inhibition of mouse GAT1 expressed in HEK293 cells assessed as reduction in [3H]GABA uptake after 3 mins by scintillation counting method
Outline: (§1)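 HEK293 lines stably expressing a single mouse GAT subtype, kept under blasticidin-S (5 µg/mL) selection. Cells were assayed about 24 h after plating with 30 nM [3H]GABA plus varying compound concentrations for 3 min at 37 °C in HBSS buffered with 20 mM HEPES (1 mM CaCl2, 1 mM MgCl2, pH 7.4). Cells were washed ice-cold and radioactivity counted. IC50 came from sigmoidal variable-slope fits.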

GABA transporter 2 = biological target: T1, GABA transporter 2 (Mus musculus, UniProt P31651); test: Inhibition of mouse BGT1 expressed in HEK293 cells assessed as reduction in [3H]GABA uptake after 3 mins by scintillation counting method; details: read-out: IC50; outline: as §1
T1 sequence (P31651 whole entry): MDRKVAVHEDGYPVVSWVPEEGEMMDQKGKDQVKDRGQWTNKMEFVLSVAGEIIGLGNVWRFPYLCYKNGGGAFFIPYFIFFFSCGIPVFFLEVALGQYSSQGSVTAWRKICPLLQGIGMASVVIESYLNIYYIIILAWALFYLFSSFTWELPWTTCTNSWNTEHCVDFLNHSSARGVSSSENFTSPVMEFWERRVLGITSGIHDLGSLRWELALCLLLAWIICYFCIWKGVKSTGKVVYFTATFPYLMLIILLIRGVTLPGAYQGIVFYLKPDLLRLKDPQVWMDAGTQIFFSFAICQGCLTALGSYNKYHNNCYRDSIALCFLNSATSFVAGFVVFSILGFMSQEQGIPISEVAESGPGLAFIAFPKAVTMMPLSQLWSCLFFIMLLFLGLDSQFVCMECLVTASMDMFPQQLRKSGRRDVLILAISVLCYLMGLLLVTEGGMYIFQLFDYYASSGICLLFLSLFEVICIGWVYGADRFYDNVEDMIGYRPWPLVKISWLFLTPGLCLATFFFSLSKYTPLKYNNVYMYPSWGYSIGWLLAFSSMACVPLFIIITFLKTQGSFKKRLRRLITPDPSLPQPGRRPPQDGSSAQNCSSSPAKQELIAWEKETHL

GABA transporter 3 = biological target: T2, GABA transporter 3 (Mus musculus, UniProt P31649); test: Inhibition of mouse GAT2 expressed in HEK293 cells assessed as reduction in [3H]GABA uptake after 3 mins by scintillation counting method
T2 sequence (P31649 whole entry): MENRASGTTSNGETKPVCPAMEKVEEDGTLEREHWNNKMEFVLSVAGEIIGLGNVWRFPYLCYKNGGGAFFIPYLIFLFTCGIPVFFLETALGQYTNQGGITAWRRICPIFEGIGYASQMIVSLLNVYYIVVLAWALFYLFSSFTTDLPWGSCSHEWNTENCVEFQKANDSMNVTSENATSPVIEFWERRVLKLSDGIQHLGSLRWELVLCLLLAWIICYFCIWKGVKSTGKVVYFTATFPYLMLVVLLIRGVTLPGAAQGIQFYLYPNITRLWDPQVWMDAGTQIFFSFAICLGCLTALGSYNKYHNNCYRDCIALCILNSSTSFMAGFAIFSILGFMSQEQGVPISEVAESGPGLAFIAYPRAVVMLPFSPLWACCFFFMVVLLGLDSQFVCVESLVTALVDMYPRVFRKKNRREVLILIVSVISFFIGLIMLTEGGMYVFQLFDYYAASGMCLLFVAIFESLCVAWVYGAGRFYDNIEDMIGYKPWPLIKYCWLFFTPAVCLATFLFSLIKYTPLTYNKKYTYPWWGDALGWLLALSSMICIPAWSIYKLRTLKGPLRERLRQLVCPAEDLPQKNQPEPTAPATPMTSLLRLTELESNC
Outline: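 HEK293 cells stably expressing mouse GAT2 were kept under blasticidin-S (5 µg/mL) selection. Ice-cold washes preceded scintillation counting. IC50 came from a variable-slope sigmoidal fit.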

[2] = biological target: Sodium- and chloride-dependent GABA transporter 1 (Homo sapiens, UniProt P30531); details: read-out: IC50
Chain of Sodium- and chloride-dependent GABA transporter 1 (Homo sapiens, UniProt P30531) (P30531 whole entry): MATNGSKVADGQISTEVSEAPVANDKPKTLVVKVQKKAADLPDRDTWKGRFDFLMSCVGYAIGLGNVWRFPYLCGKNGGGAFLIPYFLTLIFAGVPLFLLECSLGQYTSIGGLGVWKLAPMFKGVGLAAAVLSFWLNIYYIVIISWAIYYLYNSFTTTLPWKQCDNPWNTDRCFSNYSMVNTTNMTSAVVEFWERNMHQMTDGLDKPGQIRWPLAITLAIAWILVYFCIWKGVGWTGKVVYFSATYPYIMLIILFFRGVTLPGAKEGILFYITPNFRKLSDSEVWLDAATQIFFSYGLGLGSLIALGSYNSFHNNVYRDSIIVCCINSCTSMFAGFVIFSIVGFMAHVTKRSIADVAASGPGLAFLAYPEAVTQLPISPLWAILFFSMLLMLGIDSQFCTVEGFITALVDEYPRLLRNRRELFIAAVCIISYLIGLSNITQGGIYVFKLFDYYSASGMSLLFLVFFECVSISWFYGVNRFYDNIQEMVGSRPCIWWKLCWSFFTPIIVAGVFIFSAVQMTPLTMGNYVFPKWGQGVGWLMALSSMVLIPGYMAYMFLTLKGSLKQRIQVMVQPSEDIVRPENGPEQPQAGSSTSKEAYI

IC50 [2] [µM] | Structure (SMILES) | IC50 [1] [µM] | IC50 (GABA transporter 2) [µM] | IC50 (GABA transporter 3) [µM]
– | O=C(NC1CCN(Cc2ccccc2)CC1)c1cccs1 | > 400 | 179 | > 400
– | O=C(NC1CCN(Cc2cccc([N+](=O)[O-])c2)CC1)c1ccc(Cl)nc1Cl | > 300 | > 300 | > 300
– | O=C(NC1CCN(Cc2ccc3c(c2)OCO3)CC1)c1ccc(Cl)nc1Cl | > 300 | 60 | > 300
– | Cc1cc(C)cc(CN2CCC(NC(=O)c3ccc(Cl)cc3Cl)CC2)c1 | > 300 | > 300 | > 300
– | O=C(NC1CCN(Cc2cccc(OCCO)c2)CC1)c1ccc(Cl)nc1Cl | > 300 | > 300 | > 300
– | O=C(NC1CCN(Cc2ccccc2)CC1)c1ccccc1Cl | > 400 | 151 | > 400
– | O=C(NC1CCN(Cc2cccc(Cl)c2)CC1)c1ccc(Cl)cc1Cl | > 300 | > 300 | > 300
– | O=C(NC1CCN(Cc2cccc(OC(F)(F)F)c2)CC1)c1ccc(Cl)cc1Cl | > 1000 | 160 | > 1000
– | O=C(NC1CCN(Cc2ccc(-c3ccccc3)cc2)CC1)c1ccc(Cl)nc1Cl | > 300 | > 300 | > 300
– | O=C(NC1CCN(Cc2ccccc2)CC1)c1cccnc1 | > 1000 | > 1000 | > 1000
– | O=C(NC1CCN(Cc2c[nH]c3ccccc23)CC1)c1ccc(Cl)nc1Cl | > 300 | 58 | > 300
– | O=C(NC1CCN(Cc2ccc(OC(F)(F)F)cc2)CC1)c1ccc(Cl)cc1Cl | > 1000 | > 1000 | > 1000
– | COC(=O)c1cccc(CN2CCC(NC(=O)c3ccc(Cl)nc3Cl)CC2)c1 | > 300 | > 300 | > 300
> 1000 | O=C(OC1CCN(Cc2ccccc2)CC1)c1ccccc1 | – | 106 | 349
– | COc1cccc(CN2CCC(NC(=O)c3cccs3)CC2)c1 | > 400 | 390 | > 400
– | O=C(NC1CCN(Cc2ccccc2)CC1)c1cccnc1Cl | > 1000 | 1650 | > 1000
– | NC(=O)c1cccc(CN2CCC(NC(=O)c3ccc(Cl)nc3Cl)CC2)c1 | > 300 | > 300 | > 300
– | COc1cccc(CN2CCC(NC(=O)c3ccncc3)CC2)c1 | > 1000 | > 1000 | > 1000
